Assay results collected from several papers.
Compare with care: the assays were run in different laboratories.
Cell line: HT-29

SMILES | assay | conditions | IC50
CC(=O)O[C@H]1C(=O)[C@@]2(C)[C@H]([C@H](OC(=O)c3ccccc3)[C@]3(O)C[C@H](OC(=O)[C@H](O)[C@@H](NC(=O)c4ccccc4)c4ccccc4)C(C)=C1C3(C)C)[C@]1(OC(C)=O)CO[C@@H]1C[C@@H]2O | cell growth or viability, fluorescence | 72 h | 0.0035 µM
O=c1cc(CO)occ1[O-].[Cl-].[W+4].c1cc[cH-]c1.c1cc[cH-]c1 | cell growth or viability, MTT |  | 200 µM
COc1ccc2c(c1)/C(=N/NC(=O)c1cc3ccccc3[nH]1)C(=O)N2C | cell growth or viability |  | 5.73 µM
NCCCC[C@@H](N)C(=O)Nc1ccc(-n2nc(C(F)(F)F)cc2-c2ccc3c(ccc4ccccc43)c2)cc1 | cell growth or viability, MTT | 24 h | 3.2 µg/mL
COc1c(C)c(OS(=O)(=O)c2ccc3ccccc3c2)c(C)c(OS(=O)(=O)c2ccc3ccccc3c2)c1C(=O)/C=C/c1ccccc1 | cell growth or viability, SRB | 72 h | > 50 µM
O=C(O)/C=C/c1ccc(O)c(O)c1 | cell growth or viability, MTT |  | 4.3 µM
NCCC(=O)Nc1ccc(-n2nc(C(F)(F)F)cc2-c2ccc3c(c2)oc2ccccc23)cc1 | cell growth or viability, MTT | 24 h | 7.2 µg/mL
COc1c2c(cc3c1OCO3)[C@]13C=C[C@H](OC)C[C@H]1N(C2)C[C@H]3OC(=O)c1cccc(C)c1 | cell growth or viability, WST-1 |  | > 10 µM
O=c1[nH]c(=O)n([C@H]2C[C@H](O)[C@@H](CO)O2)cc1F | cell growth or viability, SRB | 72 h | 0.056 µM
C#Cc1cc(Nc2nccc(Oc3ccc(NC(=O)Nc4cc(C(C)(C)C)nn4-c4ccc(C)cc4)c4ccccc34)n2)cc(C(=O)NCCOCCOCCOC)c1 | IL-8 release | 24 h | 0.0018 µM
CN1C(=O)/C(=N\NC(=O)c2cc3ccccc3[nH]2)c2ccccc21 | cell growth or viability |  | 12.9 µM
CC[C@H](C)C(=O)O[C@H]1C[C@@H](C)C=C2C=C[C@H](C)[C@H](CC[C@@H]3C[C@@H](O)CC(=O)O3)[C@H]21 | cell growth or viability, SRB | 72 h | 7.26 µg/mL
CC[C@]1(O)C[C@H]2CN(CCc3c([nH]c4ccccc34)[C@@](C(=O)OC)(c3cc4c(cc3OC)N(C=O)[C@H]3[C@@](O)(C(=O)OC)[C@H](OC(C)=O)[C@]5(CC)C=CCN6CC[C@]43[C@@H]65)C2)C1 | cell growth or viability, fluorescence | 72 h | 0.0004 µM
CCCCCCCCCCCC(=O)Oc1c(C)c(O)c(C(=O)/C=C/c2ccccc2)c(OC)c1C | cell growth or viability, SRB | 72 h | > 50 µM
COc1ccc(C(=O)O[C@@H]2CN3Cc4c(cc5c(c4OC)OCO5)[C@@]24C=C[C@H](OC)C[C@@H]34)cc1OC | cell growth or viability, WST-1 |  | > 10 µM
F[B-](F)(F)F.[Fe+3].c1cc[cH-]c1.c1cc[cH-]c1 | cell growth or viability, MTT |  | 180 µM
O=C1Nc2ccc(F)cc2/C1=N/NC(=O)c1cc2ccccc2[nH]1 | cell growth or viability |  | > 30 µM
CC[C@H](C)C(=O)O[C@H]1CCC=C2C=C[C@H](C)[C@H](CC[C@@H]3C[C@@H](O)CC(=O)O3)[C@H]21 | cell growth or viability, SRB | 72 h | 0.07 µg/mL
C#Cc1cccc(Nc2ncnc3cc(OCCOC)c(OCCOC)cc23)c1 | cell growth or viability, MTT |  | 0.07 µM
CC(=O)O[C@H]1C(=O)[C@@]2(C)[C@H]([C@H](OC(=O)c3ccccc3)[C@]3(O)C[C@H](OC(=O)[C@H](O)[C@@H](NC(=O)c4ccccc4)c4ccccc4)C(C)=C1C3(C)C)[C@]1(OC(C)=O)CO[C@@H]1C[C@@H]2O | cell growth or viability |  | 0.0006 µM
O=C1Nc2ccc(Cl)cc2/C1=N/NC(=O)c1cc2ccccc2[nH]1 | cell growth or viability |  | > 30 µM
Cc1ccc(-n2nc(C(C)(C)C)cc2NC(=O)Nc2ccc(OCCN3CCOCC3)c3ccccc23)cc1 | IL-8 release | 24 h | > 1.9 µM
COc1ccc(C(=O)O[C@@H]2CN3Cc4c(cc5c(c4OC)OCO5)[C@@]24C=C[C@H](OC)C[C@@H]34)cc1 | cell growth or viability, WST-1 |  | > 10 µM
O=C(O)c1cc(O)c(O)c(O)c1 | cell growth or viability, MTT |  | 16.3 µM
O=C(N/N=C1\C(=O)N(c2ccccc2)c2ccccc21)c1cc2ccccc2[nH]1 | cell growth or viability |  | 6.34 µM
COc1cc(Nc2nccc(-c3cnn4nc(OC)ccc34)n2)cc(C(F)(F)F)c1 | cell growth or viability, ATP luminescence |  | 0.33 µM
O=C(O)/C=C/c1ccc(O)cc1 | cell growth or viability, MTT |  | > 50 µM
CN1C(=O)/C(=N\NC(=O)c2cc3ccccc3[nH]2)c2cc(Cl)ccc21 | cell growth or viability |  | 5.67 µM
